The nature of data set [1]: AUC (0 to infinity) in BALB/c mouse at 50 mg/kg, po via gavage after 24 hrs by Lc-MS/MS analysis. The format is ADME, organism-based. Set-up: dose 50 mg/kg, time infinity, route oral. Particulars: in vivo.
The test system of another data set is RS4-11. The data set is described as follows: Induction of apoptosis in human RS4:11 cells harboring wild type p53/FLT3 assessed as cleavage of pro-caspase 3 at 100 nM after 24 hrs by Western blot analysis. It counts as functional, cell-based. In outline: (§1)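 Cells (1,500,000 per well) grown 12 h, then drug-treated as specified. Lysed in RIPA buffer, sonicated, centrifuged, protein normalized by BCA. Run on 4–12% Bis-Tris gels in MES, transferred, probed overnight at 4 °C with primary antibodies at 1/1000. Actin served as reference for LC3-II quantitation.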
A general note: A western blot detects proteins with antibodies after separation by electrophoresis.

The nature of data set [2]: Oral bioavailability in BALB/c mouse at 50 mg/kg dosed via gavage after 24 hrs by Lc-MS/MS analysis. It counts as ADME, organism-based. To be noted: in vivo.
Data set [3] is described as follows: Cmax in BALB/c mouse at 50 mg/kg, po via gavage after 24 hrs by Lc-MS/MS analysis. It counts as ADME, organism-based. Set-up: dose 50 mg/kg, route oral. To be noted: in vivo.
Data set [4] in a line: Mutagenecity in Salmonella typhimurium TA100 at 10 uM in presence of S9 liver homogenate after 2 to 3 days by mini-Ames test. To be noted: salmonella enterica subsp. enterica serovar typhimurium, s9, 10 µM. The format is toxicity. In outline:
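Compound was tested at a final 10 μM undiluted plus four serial dilutions, with S9 mix and glucose/biotin/trace-histidine exposure solution, for 100 min at 37 °C. Reversion medium was added and cultures dispensed to 96 wells for 2–3 days at 37 °C. Yellow or partial-yellow wells were scored positive; 2-aminoanthracene was the positive control.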

Data set [5] can be described thus: Half life in BALB/c mouse at 50 mg/kg, po via gavage after 24 hrs by Lc-MS/MS analysis. The format is ADME, organism-based. To be noted: in vivo.
The test system of another data set is MV4-11. The data set can be described thus: Induction of apoptosis in human MV4-11 cells harboring wild type p53/FLT3-ITD mutant assessed as cleavage of pro-caspase 3 at 100 nM after 24 hrs by Western blot analysis. The format is functional, cell-based. In outline:
as §1

The structures appear in SMILES notation. Calls of active or inactive are those of the source. The rule behind the calls is not given here.

What is called AUC(0-inf) is the area under the concentration-time curve extrapolated to infinity. The low end stands for low exposure, the high end for high exposure. As usually defined, the bioavailability is dose-corrected exposure relative to a reference, in per cent. One may read the Cmax as the peak of the concentration-time curve. One may read the half-life as how long it takes for the measured level to halve. `Cc1[nH]c2ccccc2c1CCNCc1ccc(/C=C/C(=O)NO)cc1` [PANOBINOSTAT] yielded an AUC(0-inf) in data set [1] of 126 ng·h/mL. Besides, the result in the data set with RS4-11 and in the data set with MV4-11 was Active. Besides, the bioavailability in data set [2] is 4.62%. In data set [3], the Cmax is 116 ng/mL. For the same compound, the Activity result in data set [4] is on record as “Toxic”. In data set [5], the half-life was 2.9 h.

Values taken from ChEMBL document CHEMBL4342521 (J Med Chem, 2020).
